{"data": "Measured values of several laboratories", "matrix": "plasma", "note": "Compare with care: the assays were run in different laboratories."}
{"Compound": "CCCCCn1nc(C(=O)Nc2cccc3ccccc23)c2ccccc21", "species": "male Long-Evans rat", "route": "intraperitoneal", "dose": "3 mg/kg", "quantity": "AUC(0-t)", "result": "304 ng·h/mL"}
{"Compound": "O=C([O-])C(=O)[O-].[NH-][C@@H]1CCCC[C@H]1[NH-].[Pt+4] (relative stereo)", "species": "rat", "route": "oral", "dose": "10 mg/kg", "quantity": "AUC(0-inf)", "result": "170 ng·h/mL"}
{"Compound": "COC(=O)C(NC(=O)c1cn(CCCCCF)c2ccccc12)C(C)(C)C (stereo not drawn)", "species": "male Sprague-Dawley rat", "route": "subcutaneous", "dose": "100 µg/kg", "quantity": "AUC(0-t)", "result": "17 ng·h/mL"}
{"Compound": "[2H]C([2H])([2H])n1cc2cc(Nc3nc(=O)n(Cc4ncn(C)n4)c(=O)n3Cc3cc(F)c(F)cc3F)c(Cl)cc2n1", "species": "male Sprague-Dawley rat", "route": "oral", "dose": "25 mg/kg", "quantity": "AUC(0-t)", "result": "334000 ng·h/mL"}
{"Compound": "N=c1c2c(-c3ccccc3)c(-c3ccccc3)n(Cc3ccccc3)c2ncn1[C@H]1CC[C@H](O)CC1", "species": "male Sprague-Dawley rat", "route": "intravenous", "dose": "2 mg/kg", "setting": "single dose", "quantity": "AUC(0-inf)", "result": "1700 ng·h/mL"}
{"Compound": "Cl.Cl.O=C(CCN1CCCCC1)c1ccc(-c2ccc(C(=O)CCN3CCCCC3)cc2)cc1", "species": "Sprague-Dawley rat", "route": "oral", "dose": "25 mg/kg", "quantity": "AUC(0-t)", "result": "135 ng·h/mL"}
{"Compound": "Cn1cnc(Cn2c(=O)[nH]/c(=N\\c3cc4cn(C)nc4cc3Cl)n(Cc3cc(F)c(F)cc3F)c2=O)n1", "species": "male Sprague-Dawley rat", "route": "intravenous", "dose": "5 mg/kg", "quantity": "AUC(0-t)", "result": "81000 ng·h/mL"}
{"Compound": "CCC[C@@](N)(CO)CCc1ccc(OCCCCCC(C)C)cc1", "species": "rat", "route": "oral", "dose": "30 mg/kg", "quantity": "AUC(0-t)", "result": "6.18 µM·h"}
{"Compound": "CCCCCn1cc(C(=O)Nc2cccc3ccccc23)c2ccccc21", "species": "male Long-Evans rat", "route": "intraperitoneal", "dose": "3 mg/kg", "quantity": "AUC(0-t)", "result": "4240 ng·h/mL"}
{"Compound": "[2H]C([2H])(c1cc(F)c(F)cc1F)n1c(=O)n(Cc2ncn(C)n2)c(=O)[nH]/c1=N\\c1cc2cn(C)nc2cc1Cl", "species": "male Sprague-Dawley rat", "route": "intravenous", "dose": "5 mg/kg", "quantity": "AUC(0-t)", "result": "78000 ng·h/mL"}
{"Compound": "CC(C)(C)[C@H](NC(=O)[C@H](CCONC(=N)N)NC(=O)Cc1ccc(CNC(=N)N)cc1)C(=O)N[C@@H](CCONC(=N)N)C(=O)NCc1ccc(C(=N)N)cc1", "species": "male Sprague-Dawley rat", "route": "intraperitoneal", "dose": "2.5 mg/kg", "quantity": "AUC(0-t)", "result": "9350 ng·h/mL"}
{"Compound": "CN(C)C(=O)Oc1cc(OC(=O)N(C)C)cc(-c2cc3ccc(O)cc3o2)c1", "species": "male rat", "route": "oral", "dose": "5 mg/kg", "quantity": "AUC(0-t)", "result": "17.7 ng·h/mL"}
